ChEMBL document CHEMBL1128272, “Stereoselective LSD-like activity in a series of d-lysergic acid amides of (R)- and (S)-2-aminoalkanes” (J Med Chem, 1995)
Active and inactive are the calls of the source. The calls are words filed in the database; no cut-off is given here.

What was measured:
[1] = target: T1, 5-hydroxytryptamine receptor 1A (Rattus norvegicus, UniProt P19327); assay: Binding affinity was measured against 5-hydroxytryptamine 1A receptor by displacement of [3H]8-OH-DPAT by lysergic acid amides
T1 sequence (P19327 whole entry): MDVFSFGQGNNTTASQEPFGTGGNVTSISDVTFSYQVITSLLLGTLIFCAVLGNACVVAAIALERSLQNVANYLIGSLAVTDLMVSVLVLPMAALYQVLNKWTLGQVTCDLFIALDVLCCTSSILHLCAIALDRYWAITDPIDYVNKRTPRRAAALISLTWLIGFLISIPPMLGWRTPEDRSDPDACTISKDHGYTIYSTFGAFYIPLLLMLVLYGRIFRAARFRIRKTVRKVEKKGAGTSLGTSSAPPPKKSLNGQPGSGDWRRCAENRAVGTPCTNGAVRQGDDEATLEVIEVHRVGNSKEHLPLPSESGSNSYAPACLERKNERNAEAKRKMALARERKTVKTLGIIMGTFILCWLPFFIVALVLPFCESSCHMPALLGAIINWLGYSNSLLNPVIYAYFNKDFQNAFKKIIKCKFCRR
In short: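 Rat hippocampal membranes from pooled male Sprague-Dawley rats, preincubated at 37 °C, in 50 mM Tris HCl (pH 7.4) with 0.5 mM Na2EDTA, 0.1% ascorbate and 10 μM pargyline. Competition against 0.75 nM [3H]-8-OH-DPAT for 10 min at 37 °C, then GF/C filtration and scintillation counting. Triplicates. Three to four experiments combined, analysed with EBDA/LIGAND.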

[2] = target: T2, 5-hydroxytryptamine receptor 2A (Rattus norvegicus, UniProt P14842); assay: (§1) Binding affinity was measured against 5-hydroxytryptamine 2A receptor by displacement of [3H]- ketanserin by lysergic acid amides
In short: (§2)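 Rat frontal cortex membranes from pooled male Sprague-Dawley rats, preincubated at 37 °C, in 50 mM Tris HCl (pH 7.4) with 0.5 mM Na2EDTA, 0.1% ascorbate, 10 μM pargyline and 5.7 mM CaCl2. Triplicates. Three to four experiments combined.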

Rattus norvegicus [3] = assay: Compound was tested for its effect on animals. Value reported as number of rats disrupted in trained rats at a dose of 465 (nmol/kg); type: functional
In short: (§3)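 Two-lever drug discrimination in food-restricted rats (~80% free-feeding weight) trained on FR 50 to tell saline from LSD tartrate (186 nmol/kg, 0.08 mg/kg ip, 30 min pre-session). Test drugs were given ip in saline, 1 mL/kg. Test sessions ran under extinction, ending at 50 presses on either lever. Testing required 85% training accuracy. Counts of rats tested and disrupted were recorded, plus the percentage selecting the drug lever.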

Rattus norvegicus [4] = assay: Compound was tested for its effect on animals. Value reported as number of rats disrupted in trained rats at a dose of 47 (nmol/kg); type: functional; in short: as §3
Rattus norvegicus [5] = assay: Compound was tested for its effect on animals. Value reported as number of rats disrupted in trained rats at a dose of 93 (nmol/kg); type: functional; in short: as §3
Rattus norvegicus [6] = assay: Compound was tested for its effect on animals. Value reported as number of rats disrupted in trained rats at a dose of 372 (nmol/kg); type: functional; in short: as §3
Rattus norvegicus [7] = assay: Compound was tested for its effect on animals. Value reported as number of rats disrupted in trained rats at a dose of 186 (nmol/kg); type: functional; in short: as §3
Rattus norvegicus [8] = assay: Compound was tested for its effect on animals. Value reported as number of rats disrupted in trained rats at a dose of 290 (nmol/kg); type: functional; in short: as §3
Rattus norvegicus [9] = assay: Effective dose in trained rats was determined at a dose of 47 (nmol/kg); type: functional
Rattus norvegicus [10] = assay: Percentage of animals selecting drug lever in trained rats at a dose 372 (nmol/kg); type: functional; in short: as §3
Rattus norvegicus [11] = assay: Percentage of animals selecting drug lever in trained rats at a dose 465 (nmol/kg); type: functional
In short: (§4)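 Drug-naive rats held at about 80% of free-feeding weight were trained on a two-lever FR50 food schedule to tell ip LSD tartrate (186 nmol/kg, 0.08 mg/kg) from saline, given 30 min before sessions. Test drugs were given ip in saline (1 mL/kg). Tests ran under extinction and ended at 50 presses on either lever. Rats had to hold 85% correct on training days. Read-out was % selecting the drug lever per dose.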

Rattus norvegicus [12] = assay: Percentage of animals selecting drug lever in trained rats at a dose 93 (nmol/kg); type: functional; in short: as §4
Rattus norvegicus [13] = assay: Percentage of animals selecting drug lever in trained rats at a dose 290 (nmol/kg); type: functional; in short: as §3
Rattus norvegicus [14] = assay: Potency in trained rats was determined with relative to reference compound […] at a dose of 186 (nmol/kg); type: functional
Rattus norvegicus [15] = assay: Percentage of animals selecting drug lever in trained rats at a dose 186 (nmol/kg); type: functional; in short: as §3
Rattus norvegicus [16] = assay: Effective dose in trained rats was determined at a dose of 186 (nmol/kg); type: functional
Rattus norvegicus [17] = assay: Compound was tested for its effect on animals. Value reported as number of rats disrupted in trained rats at a dose of 55 (nmol/kg); type: functional; in short: as §3
Rattus norvegicus [18] = assay: Compound was tested for its effect on animals. Value reported as number of rats disrupted in trained rats at a dose of 220 (nmol/kg); type: functional; in short: as §3
Rattus norvegicus [19] = assay: Effective dose in trained rats was determined at a dose of 55 (nmol/kg) Value in parentheses are with 95% confidence intervals; type: functional
Rattus norvegicus [20] = assay: Compound was tested for its effect on animals. Value reported as number of rats disrupted in trained rats at a dose of 110 (nmol/kg); type: functional; in short: as §3
Rattus norvegicus [21] = assay: Percentage of animals selecting drug lever in trained rats at a dose 55 (nmol/kg); type: functional; in short: as §4
Rattus norvegicus [22] = assay: Potency in trained rats was determined with relative to reference compound […] at a dose of 55 (nmol/kg); type: functional
Rattus norvegicus [23] = assay: Percentage of animals selecting drug lever in 1-Trained rats at a dose 110 (nmol/kg); type: functional; in short: as §3
Rattus norvegicus [24] = assay: Percentage of animals selecting drug lever in 1-Trained rats at a dose 220 (nmol/kg); type: functional; in short: as §3
[25] = target: T2, 5-hydroxytryptamine receptor 2A; assay: as §1; remark: listed apart in the source
In short: as §2, with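 “CaCl2. Displacement of 0.75 nM [3H]ketanserin with 200–400 μg protein for 15 min at 37 °C, then GF/C filtration.” for “CaCl2.”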

Rattus norvegicus [26] = assay: Compound was tested for its effect on animals. Value reported as number of rats disrupted in trained rats at a dose of 440 (nmol/kg); type: functional; in short: as §3
Rattus norvegicus [27] = assay: Compound was tested for its effect on animals. Value reported as number of rats disrupted in trained rats at a dose of 1760 (nmol/kg); type: functional; in short: as §3
Rattus norvegicus [28] = assay: Effective dose in trained rats was determined at a dose of 220 (nmol/kg); type: functional, organism-based
Rattus norvegicus [29] = assay: Percentage of animals selecting drug lever in trained rats at a dose 440 (nmol/kg); type: functional; in short: as §3
Rattus norvegicus [30] = assay: Percentage of animals selecting drug lever in trained rats at a dose 1760 (nmol/kg); type: functional; in short: as §3
Rattus norvegicus [31] = assay: Percentage of animals selecting drug lever in trained rats at a dose 220 (nmol/kg); type: functional; in short: as §3

T2 sequence (P14842 whole entry): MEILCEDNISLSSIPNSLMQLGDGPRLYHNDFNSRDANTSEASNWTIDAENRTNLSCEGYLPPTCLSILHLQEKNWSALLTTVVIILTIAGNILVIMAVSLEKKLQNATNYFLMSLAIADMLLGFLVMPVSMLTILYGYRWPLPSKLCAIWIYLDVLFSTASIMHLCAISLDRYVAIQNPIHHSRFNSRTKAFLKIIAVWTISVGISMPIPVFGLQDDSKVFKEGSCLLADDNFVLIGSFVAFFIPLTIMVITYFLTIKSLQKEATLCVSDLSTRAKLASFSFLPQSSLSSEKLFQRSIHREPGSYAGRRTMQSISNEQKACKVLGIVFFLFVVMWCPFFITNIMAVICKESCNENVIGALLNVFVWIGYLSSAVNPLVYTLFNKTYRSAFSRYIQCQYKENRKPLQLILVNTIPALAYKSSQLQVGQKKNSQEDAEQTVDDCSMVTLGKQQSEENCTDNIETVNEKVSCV

In the case of `CC[C@@H](C)NC(=O)[C@@H]1C=C2c3cccc4[nH]cc(c34)C[C@H]2N(C)C1`, the Ki [1] is reported as 4.6 nM, the Ki [2] is reported as 34 nM and the D (Rattus norvegicus [3]) is reported as 10%. For the same compound, the D (Rattus norvegicus [4]) was 10%, the D (Rattus norvegicus [5]) was 0% and the D (Rattus norvegicus [6]) was 0%. It also gave a D (Rattus norvegicus [7]) of 27%, a D (Rattus norvegicus [8]) of 10% and an ED50 (Rattus norvegicus [9]) of 0.124 µmol/kg. The SDL (Rattus norvegicus [10]) was 75%, the SDL (Rattus norvegicus [11]) was 100% and the SDL (Rattus norvegicus [12]) was 50%. For the same compound, the SDL (Rattus norvegicus [13]) was 67% and the Potency (Rattus norvegicus [14]) was 0.39.

For `CCN(CC)C(=O)[C@@H]1C=C2c3cccc4[nH]cc(c34)C[C@H]2N(C)C1` [LYSERGIDE], the D (Rattus norvegicus [7]) was 0%, the Potency (Rattus norvegicus [14]) was 1 and the SDL (Rattus norvegicus [15]) was 100%. The ED50 (Rattus norvegicus [16]) was 0.048 µmol/kg.

`CCC[C@@H](C)NC(=O)[C@@H]1C=C2c3cccc4[nH]cc(c34)C[C@H]2N(C)C1` was tested, and the Ki [1] was 0.6 nM, the Ki [2] was 4.5 nM and the D (Rattus norvegicus [17]) was 0%. The D (Rattus norvegicus [18]) was 30%, the ED50 (Rattus norvegicus [19]) was 0.102 µmol/kg and the D (Rattus norvegicus [20]) was 0%. The SDL (Rattus norvegicus [21]) was 14%, the Potency (Rattus norvegicus [22]) was 0.47 and the SDL (Rattus norvegicus [23]) was 44%. It also gave an SDL (Rattus norvegicus [24]) of 100%.

Compound `CCCC(C)NC(=O)[C@@H]1C=C2c3cccc4[nH]cc(c34)C[C@H]2N(C)C1` (some centres undefined) has a Ki [1] of 8 nM, a Ki [25] of 105 nM and a D (Rattus norvegicus [26]) of 0%. For the same compound, the D (Rattus norvegicus [27]) was 11%, the D (Rattus norvegicus [7]) was 0% and the ED50 (Rattus norvegicus [28]) was “inactive”. It also gave an SDL (Rattus norvegicus [29]) of 0%, an SDL (Rattus norvegicus [30]) of 25% and an SDL (Rattus norvegicus [31]) of 0%.

Compound `CCCCC[C@@H](C)NC(=O)[C@@H]1C=C2c3cccc4[nH]cc(c34)C[C@H]2N(C)C1` has a Ki [1] of 3.3 nM and a Ki [2] of 80 nM.
